Data as given in ChEMBL document CHEMBL1154186, “Synthesis, kinase inhibitory potencies, and in vitro antiproliferative evaluation of new Pim kinase inhibitors” (J Med Chem, 2009).

How the values were obtained:
[1] = target: Serine/threonine-protein kinase Nek6 (Homo sapiens) (UniProt Q9HC98); test: Inhibition of NEK6 assessed as residual enzyme activity at 10 uM relative to untreated control
Method in brief: (§1)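 Assayed with [γ-33P]ATP at 50 µM and 10 mM Mg acetate in 50 mM Tris/HCl pH 7.5, 0.1 mM EGTA, 0.1% 2-mercaptoethanol, 30 min, 21 °C. Phosphoric acid stop, P81 filter capture. ERK2 and Lck are mouse; AMPK is rat. 10 µM compound; % activity remaining relative to control without inhibitor, duplicates.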

[2] = target: T1, Serine/threonine-protein kinase 3 (Homo sapiens) (UniProt Q13188); test: Inhibition of MST2 assessed as residual enzyme activity at 10 uM relative to untreated control
T1 sequence (whole entry): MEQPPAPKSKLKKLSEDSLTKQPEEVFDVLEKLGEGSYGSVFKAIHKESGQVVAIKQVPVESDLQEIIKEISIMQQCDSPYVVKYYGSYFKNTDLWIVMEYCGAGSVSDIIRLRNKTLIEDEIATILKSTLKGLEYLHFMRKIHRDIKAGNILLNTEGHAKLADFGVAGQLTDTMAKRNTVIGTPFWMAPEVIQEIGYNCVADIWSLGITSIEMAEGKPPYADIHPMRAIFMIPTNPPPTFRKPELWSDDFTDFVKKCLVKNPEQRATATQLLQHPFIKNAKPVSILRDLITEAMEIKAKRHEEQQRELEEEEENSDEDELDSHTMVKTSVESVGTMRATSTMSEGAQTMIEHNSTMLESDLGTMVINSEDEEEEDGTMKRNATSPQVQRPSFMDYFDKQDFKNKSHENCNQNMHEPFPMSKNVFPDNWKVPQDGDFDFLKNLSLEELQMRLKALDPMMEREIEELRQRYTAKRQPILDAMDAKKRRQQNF
Method in brief: (§2)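 Kinases of human origin, except CK1δ, which is rat. Run in 50 mM Tris/HCl pH 7.5, 0.1 mM EGTA, 0.1% 2-mercaptoethanol and 10 mM Mg acetate, with [γ-33P]ATP at 20 µM, 30 min at 21 °C. Acid-stopped and captured on P81 filters. Compound tested at 10 µM; residual % of uninhibited control, duplicate determinations.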

[3] = target: T2, Serine/threonine-protein kinase Chk1 (Homo sapiens) (UniProt O14757); test: Inhibition of CHK1 assessed as residual enzyme activity at 10 uM relative to untreated control; method in brief: as §2
T2 sequence (whole entry): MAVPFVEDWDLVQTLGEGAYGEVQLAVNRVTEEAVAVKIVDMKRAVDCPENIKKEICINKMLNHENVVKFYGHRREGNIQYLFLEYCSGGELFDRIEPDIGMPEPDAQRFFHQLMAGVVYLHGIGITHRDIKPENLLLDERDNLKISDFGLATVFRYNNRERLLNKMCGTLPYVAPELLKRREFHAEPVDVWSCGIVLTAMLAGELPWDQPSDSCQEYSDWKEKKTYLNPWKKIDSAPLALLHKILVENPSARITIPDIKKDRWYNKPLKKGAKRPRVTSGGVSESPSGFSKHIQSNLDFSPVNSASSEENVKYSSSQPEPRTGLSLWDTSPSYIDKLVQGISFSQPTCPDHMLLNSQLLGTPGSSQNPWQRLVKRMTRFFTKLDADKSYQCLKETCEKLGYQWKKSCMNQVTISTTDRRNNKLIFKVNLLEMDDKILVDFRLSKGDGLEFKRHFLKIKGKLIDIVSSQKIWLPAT

[4] = target: Maternal embryonic leucine zipper kinase (Homo sapiens) (UniProt Q14680); test: Inhibition of MELK assessed as residual enzyme activity at 10 uM relative to untreated control; method in brief: as §1
Maternal embryonic leucine zipper kinase (Homo sapiens), sequence (Q14680 whole entry, looked up): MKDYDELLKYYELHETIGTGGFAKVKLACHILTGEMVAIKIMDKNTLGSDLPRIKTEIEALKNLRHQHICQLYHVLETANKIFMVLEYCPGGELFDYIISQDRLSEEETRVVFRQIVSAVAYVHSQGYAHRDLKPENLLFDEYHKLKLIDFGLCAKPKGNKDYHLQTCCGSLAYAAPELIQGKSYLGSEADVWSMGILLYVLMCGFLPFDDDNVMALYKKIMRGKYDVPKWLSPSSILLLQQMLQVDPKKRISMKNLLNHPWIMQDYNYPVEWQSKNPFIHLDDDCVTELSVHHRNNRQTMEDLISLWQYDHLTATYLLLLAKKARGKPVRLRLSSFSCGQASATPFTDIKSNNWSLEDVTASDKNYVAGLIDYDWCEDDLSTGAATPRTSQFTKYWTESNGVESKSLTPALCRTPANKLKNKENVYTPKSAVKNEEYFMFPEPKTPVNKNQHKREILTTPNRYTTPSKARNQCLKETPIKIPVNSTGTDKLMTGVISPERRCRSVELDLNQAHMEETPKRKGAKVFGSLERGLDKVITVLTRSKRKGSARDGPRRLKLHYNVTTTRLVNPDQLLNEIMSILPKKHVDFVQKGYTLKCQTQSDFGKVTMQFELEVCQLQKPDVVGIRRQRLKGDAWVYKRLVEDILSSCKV

[5] = target: Serine/threonine-protein kinase N2 (Homo sapiens) (UniProt Q16513); test: Inhibition of PRK2 assessed as residual enzyme activity at 10 uM relative to untreated control
Serine/threonine-protein kinase N2 (Homo sapiens), sequence (Q16513 whole entry, looked up): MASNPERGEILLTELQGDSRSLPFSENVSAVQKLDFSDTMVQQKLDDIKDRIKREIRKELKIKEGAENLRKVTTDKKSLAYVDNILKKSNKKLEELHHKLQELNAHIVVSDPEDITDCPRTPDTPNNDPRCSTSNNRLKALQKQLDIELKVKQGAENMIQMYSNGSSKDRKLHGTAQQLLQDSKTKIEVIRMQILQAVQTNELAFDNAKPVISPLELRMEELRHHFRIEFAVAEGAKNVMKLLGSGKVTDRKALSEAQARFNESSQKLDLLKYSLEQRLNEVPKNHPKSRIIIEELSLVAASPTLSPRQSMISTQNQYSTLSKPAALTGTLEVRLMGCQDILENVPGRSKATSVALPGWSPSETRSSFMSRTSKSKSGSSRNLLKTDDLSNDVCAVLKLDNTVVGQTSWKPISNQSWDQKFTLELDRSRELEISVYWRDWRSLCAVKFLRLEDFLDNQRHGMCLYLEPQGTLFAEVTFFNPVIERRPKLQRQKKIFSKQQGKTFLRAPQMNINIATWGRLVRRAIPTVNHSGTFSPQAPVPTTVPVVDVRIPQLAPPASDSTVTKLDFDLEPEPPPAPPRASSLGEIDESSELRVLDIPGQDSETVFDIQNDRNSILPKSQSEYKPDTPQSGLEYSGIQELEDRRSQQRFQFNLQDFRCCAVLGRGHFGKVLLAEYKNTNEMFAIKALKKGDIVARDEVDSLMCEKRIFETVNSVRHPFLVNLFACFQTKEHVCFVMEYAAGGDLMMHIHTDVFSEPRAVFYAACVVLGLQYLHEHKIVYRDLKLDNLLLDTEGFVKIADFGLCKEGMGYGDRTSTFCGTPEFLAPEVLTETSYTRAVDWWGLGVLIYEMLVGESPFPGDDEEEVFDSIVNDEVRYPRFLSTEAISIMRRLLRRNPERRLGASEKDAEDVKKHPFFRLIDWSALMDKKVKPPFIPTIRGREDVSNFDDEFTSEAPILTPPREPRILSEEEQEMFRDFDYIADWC
Method in brief: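 Tris/HCl pH 7.5, EGTA, 2-mercaptoethanol buffer, 30 min, 21 °C, compound at 10 µM. Radioactive phosphate measured on P81 filters. Residual activity as % of uninhibited incubations, duplicates.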

[6] = target: Serine/threonine-protein kinase PLK1 (Homo sapiens) (UniProt P53350); test: Inhibition of PLK1 assessed as residual enzyme activity at 10 uM relative to untreated control
Serine/threonine-protein kinase PLK1 (Homo sapiens), sequence (P53350 whole entry): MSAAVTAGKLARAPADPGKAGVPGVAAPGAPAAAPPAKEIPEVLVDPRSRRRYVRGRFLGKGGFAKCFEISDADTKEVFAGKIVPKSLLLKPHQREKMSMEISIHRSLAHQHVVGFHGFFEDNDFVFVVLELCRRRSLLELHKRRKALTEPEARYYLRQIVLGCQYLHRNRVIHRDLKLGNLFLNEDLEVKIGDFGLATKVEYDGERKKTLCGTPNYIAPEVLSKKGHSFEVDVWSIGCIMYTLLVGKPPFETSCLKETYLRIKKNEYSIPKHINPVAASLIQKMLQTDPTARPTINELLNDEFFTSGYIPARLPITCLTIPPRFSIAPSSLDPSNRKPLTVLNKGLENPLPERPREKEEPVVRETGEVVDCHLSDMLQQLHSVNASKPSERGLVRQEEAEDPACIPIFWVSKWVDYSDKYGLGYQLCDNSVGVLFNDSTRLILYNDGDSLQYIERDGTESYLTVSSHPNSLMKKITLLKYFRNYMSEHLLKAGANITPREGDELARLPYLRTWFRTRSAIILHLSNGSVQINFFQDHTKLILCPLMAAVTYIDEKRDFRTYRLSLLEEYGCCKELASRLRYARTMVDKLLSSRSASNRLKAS
Method in brief: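 30 min at 21 °C in the presence of 10 µM inhibitor. Incorporation read after P81 filter capture. Reported as % activity remaining relative to control, duplicates.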

[7] = target: T3, Inhibitor of nuclear factor kappa-B kinase subunit beta (Homo sapiens) (UniProt O14920); test: Inhibition of IKK-beta assessed as residual enzyme activity at 10 uM relative to untreated control
T3 sequence (whole entry): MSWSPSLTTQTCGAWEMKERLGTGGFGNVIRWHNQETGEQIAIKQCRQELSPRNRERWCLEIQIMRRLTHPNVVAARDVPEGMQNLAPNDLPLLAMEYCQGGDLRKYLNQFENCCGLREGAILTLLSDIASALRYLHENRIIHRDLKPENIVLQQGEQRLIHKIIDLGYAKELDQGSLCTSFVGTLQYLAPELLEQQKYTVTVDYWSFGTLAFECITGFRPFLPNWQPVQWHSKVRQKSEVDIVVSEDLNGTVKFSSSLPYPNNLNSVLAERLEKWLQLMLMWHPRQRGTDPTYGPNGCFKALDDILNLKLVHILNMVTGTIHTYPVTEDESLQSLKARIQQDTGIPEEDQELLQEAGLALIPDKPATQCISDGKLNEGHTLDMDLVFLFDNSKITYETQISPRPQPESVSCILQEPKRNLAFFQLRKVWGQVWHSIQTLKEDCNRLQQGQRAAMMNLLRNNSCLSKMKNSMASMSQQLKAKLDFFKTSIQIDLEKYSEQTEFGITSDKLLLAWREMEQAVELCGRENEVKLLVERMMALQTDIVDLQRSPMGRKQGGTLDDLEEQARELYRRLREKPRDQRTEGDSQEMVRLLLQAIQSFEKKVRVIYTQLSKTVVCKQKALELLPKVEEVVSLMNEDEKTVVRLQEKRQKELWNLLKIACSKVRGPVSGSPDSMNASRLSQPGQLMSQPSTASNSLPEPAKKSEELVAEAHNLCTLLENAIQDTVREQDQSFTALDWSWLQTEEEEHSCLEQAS
Method in brief: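 Radiometric filter-binding assay at 21 °C for 30 min. Mix: 50 mM Tris/HCl pH 7.5, 0.1 mM EGTA, 0.1% 2-mercaptoethanol, 10 mM Mg acetate and [γ-33P]ATP (800 cpm/pmol) at 5 µM. Stopped with orthophosphoric acid and spotted on P81. Compound at 10 µM; activity given as % remaining versus no-inhibitor control, duplicates. Kinases human full-length unless noted.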

[8] = target: Homeodomain-interacting protein kinase 3 (Homo sapiens) (UniProt Q9H422); test: Inhibition of HIPK3 assessed as residual enzyme activity at 10 uM relative to untreated control; method in brief: as §2
Homeodomain-interacting protein kinase 3 (Homo sapiens), sequence (Q9H422 whole entry, looked up): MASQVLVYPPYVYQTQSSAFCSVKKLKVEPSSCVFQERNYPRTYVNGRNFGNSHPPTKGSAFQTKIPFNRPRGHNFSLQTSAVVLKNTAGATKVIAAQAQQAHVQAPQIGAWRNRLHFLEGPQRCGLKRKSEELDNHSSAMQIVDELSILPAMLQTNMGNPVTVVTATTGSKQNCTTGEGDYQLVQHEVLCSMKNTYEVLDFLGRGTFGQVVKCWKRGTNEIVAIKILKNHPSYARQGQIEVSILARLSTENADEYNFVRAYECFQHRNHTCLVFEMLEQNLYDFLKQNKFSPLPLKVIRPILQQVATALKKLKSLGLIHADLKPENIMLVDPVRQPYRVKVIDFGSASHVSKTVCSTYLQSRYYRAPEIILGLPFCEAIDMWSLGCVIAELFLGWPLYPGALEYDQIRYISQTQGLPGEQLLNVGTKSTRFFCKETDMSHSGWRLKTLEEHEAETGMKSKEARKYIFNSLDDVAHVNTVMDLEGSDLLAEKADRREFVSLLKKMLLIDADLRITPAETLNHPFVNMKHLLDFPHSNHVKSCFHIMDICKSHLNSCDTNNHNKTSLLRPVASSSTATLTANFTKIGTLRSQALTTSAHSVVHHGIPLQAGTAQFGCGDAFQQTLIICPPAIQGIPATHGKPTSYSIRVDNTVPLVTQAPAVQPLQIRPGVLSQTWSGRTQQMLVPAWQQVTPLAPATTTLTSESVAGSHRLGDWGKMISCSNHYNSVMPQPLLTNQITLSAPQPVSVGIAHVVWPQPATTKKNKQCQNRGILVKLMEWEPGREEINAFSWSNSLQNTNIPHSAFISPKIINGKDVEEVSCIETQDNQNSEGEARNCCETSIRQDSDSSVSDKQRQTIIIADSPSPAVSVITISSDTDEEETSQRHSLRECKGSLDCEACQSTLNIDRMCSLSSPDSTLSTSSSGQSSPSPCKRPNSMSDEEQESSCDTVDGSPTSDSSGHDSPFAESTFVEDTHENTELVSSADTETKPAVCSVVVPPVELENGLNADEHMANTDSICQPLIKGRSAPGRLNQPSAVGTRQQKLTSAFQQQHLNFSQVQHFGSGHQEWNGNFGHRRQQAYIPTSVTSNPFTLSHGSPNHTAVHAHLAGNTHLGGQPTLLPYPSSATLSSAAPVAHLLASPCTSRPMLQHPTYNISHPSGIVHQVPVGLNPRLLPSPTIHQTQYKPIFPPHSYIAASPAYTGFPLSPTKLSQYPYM

[9] = tested on: ERK2 (Mus musculus); test: Inhibition of ERK2 assessed as residual enzyme activity at 10 uM relative to untreated control
[10] = tested on: Lck (Mus musculus); test: Inhibition of Lck assessed as residual enzyme activity at 10 uM relative to untreated control

Serine/threonine-protein kinase Nek6 (Homo sapiens), sequence (Q9HC98 whole entry): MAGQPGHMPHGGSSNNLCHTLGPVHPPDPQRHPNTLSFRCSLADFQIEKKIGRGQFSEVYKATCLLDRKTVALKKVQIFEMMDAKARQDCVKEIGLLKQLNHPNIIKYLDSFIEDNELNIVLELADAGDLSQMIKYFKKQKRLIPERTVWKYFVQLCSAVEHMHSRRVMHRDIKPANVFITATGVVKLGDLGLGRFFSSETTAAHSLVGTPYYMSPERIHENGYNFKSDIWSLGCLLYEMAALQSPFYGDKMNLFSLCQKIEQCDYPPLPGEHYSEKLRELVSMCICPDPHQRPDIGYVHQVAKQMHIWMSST

SMILES | Activity [1] [%] | Activity [2] [%] | Activity [3] [%] | Activity [4] [%] | Activity [5] [%] | Activity [6] [%] | Activity [7] [%] | Activity [8] [%] | Activity [9] [%] | Activity [10] [%]
O=Cc1c[nH]c2c1ccc1c3ccccc3[nH]c12 | 78 | 63 | 97 | 61 | 31 | 91 | 71 | 64 | – | –
O=Cc1c[nH]c2ccc3c4ccccc4[nH]c3c12 | 86 | 96 | 101 | 89 | 101 | 106 | 108 | 100 | 94 | 114
c1ccc2c(c1)[nH]c1c2ccc2cc[nH]c21 | 90 | 82 | 123 | 93 | 95 | 111 | 106 | 97 | 94 | 88
c1ccc2c(c1)[nH]c1c3cc[nH]c3ccc21 | 71 | 77 | 112 | 82 | 84 | 105 | 110 | 106 | 100 | 81
